Results as given in ChEMBL document CHEMBL1136923, “Highly potent, orally available anti-inflammatory broad-spectrum chemokine inhibitors” (J Med Chem, 2009).
Each block holds one compound with its values, some of them ahead of it.

What was measured:
[1] = target: C-C chemokine receptor type 2 (Homo sapiens) (UniProt P41597); test: Antagonist activity at CCR2 in human THP1 cells assessed as inhibition of CCL2-induced chemotaxis after 2 hrs by microtiter format trans-well migration assay; type: functional, cell-based; details: THP-1
Sequence of C-C chemokine receptor type 2 (Homo sapiens) (P41597 whole entry, looked up): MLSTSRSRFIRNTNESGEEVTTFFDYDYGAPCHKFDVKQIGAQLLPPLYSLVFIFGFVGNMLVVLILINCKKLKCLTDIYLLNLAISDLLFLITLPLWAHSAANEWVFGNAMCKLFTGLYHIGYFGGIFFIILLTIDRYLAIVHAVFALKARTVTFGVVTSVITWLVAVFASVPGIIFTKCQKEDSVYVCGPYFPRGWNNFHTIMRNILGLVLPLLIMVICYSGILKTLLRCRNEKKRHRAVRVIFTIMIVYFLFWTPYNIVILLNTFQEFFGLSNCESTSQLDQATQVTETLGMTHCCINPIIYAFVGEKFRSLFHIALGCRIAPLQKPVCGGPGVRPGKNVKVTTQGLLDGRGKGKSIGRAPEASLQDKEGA
Summary of the method: (§1)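 Microtiter trans-well migration assay in Gey's balanced salt solution with 1 mg/mL endotoxin-free BSA, no fetal calf serum. Migration ran 2 h at 37 °C. Compounds dissolved in DMSO and added to both top and bottom compartments, final DMSO 1%.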

Mus musculus [2] = test: Antiinflammatory activity in po dosed mouse assessed as inhibition of LPS-induced TNFalpha upregulation measured 2 hrs after LPS challenge relative to control; type: functional
Summary of the method: (§2)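 Murine sublethal LPS endotoxemia screen. LPS is injected intraperitoneally and serum TNF-α is measured 2 h later as the end point. Compound is given subcutaneously or orally in a vehicle of 0.6% DMSO plus 1% carboxymethylcellulose (final concentrations) in sterile water. Values are % relative to control.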

[3] = target: C-C chemokine receptor type 2 (Homo sapiens) (UniProt P41597); test: Antagonist activity at CCR2 in human THP1 cells assessed as inhibition of CCL2-induced chemotaxis at 100 nM after 2 hrs by microtiter format trans-well migration assay; type: functional, cell-based; details: THP-1; summary of the method: as §1
[4] = Clearance in Sprague-Dawley rat at 1 mg/kg, iv administered as single dose; type: ADME, organism-based; design: dose 1 mg/kg, route intravenous; details: in vivo
Summary of the method: (§3)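 Male Sprague-Dawley rats, three per compound, receive a single intravenous dose in 5% DMSO in 0.9% saline. Food and water are given ad libitum. Plasma is taken at 5, 15, 30, 60, 120, 180, 240 and 480 min. Drug is measured by LC/MS/MS after extraction with 0.1% formic acid in acetonitrile. The curve is back-extrapolated to time zero assuming an initial volume of 0.26 L/kg.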

Mus musculus [5] = test: Antiinflammatory activity in mouse assessed as inhibition of LPS-induced TNFalpha upregulation at 0.75 ug, po measured 2 hrs after LPS challenge; type: functional
Summary of the method: (§4)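 Murine sublethal endotoxemia: LPS given intraperitoneally, with serum TNF-α measured 2 h after the LPS injection as the end point. Compound was given subcutaneously or orally. Vehicle was 0.6% DMSO and 1% carboxymethylcellulose (final concentrations) in sterile water. Effect is reported as % relative to control.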

Rattus norvegicus = test: Plasma concentration in Sprague-Dawley rat at 3 mg/kg, po administered as single dose; type: ADME, organism-based; design: dose 3 mg/kg, route oral; details: in vivo
Summary of the method: (§5)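 Male Sprague-Dawley rats, three per compound, receive a single oral dose by gavage in 1% carboxymethylcellulose in 0.9% saline, with food and water ad libitum. Plasma is sampled from 5 to 480 min and drug is quantified by positive-mode LC/MS/MS after acetonitrile/formic acid extraction. The lower limit of quantitation is about 2 ng/mL. Exposure is AUC(0→t) by the linear/log trapezoidal rule, and F is oral fractional bioavailability.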

Mus musculus [6] = test: Antiinflammatory activity in sc dosed mouse assessed as inhibition of LPS-induced TNFalpha upregulation measured 2 hrs after LPS challenge relative to control; type: functional; summary of the method: as §2
[7] = AUC (0 to t) in Sprague-Dawley rat at 1 mg/kg, iv administered as single dose; type: ADME, organism-based, Plasma; design: dose 1 mg/kg, route intravenous; details: Sprague-Dawley, plasma
Summary of the method: (§6)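 Male Sprague-Dawley rats, three per compound per route, single dose. IV vehicle 5% DMSO in 0.9% saline; oral gavage vehicle 1% carboxymethylcellulose in 0.9% saline; fed ad libitum. Plasma taken 5–480 min post-dose, extracted with 0.1% formic acid in acetonitrile, quantified by LC/MS/MS (positive mode). AUC(0–t) by linear/log trapezoidal rule; IV curve back-extrapolated assuming initial volume 0.26 L/kg.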

Mus musculus [8] = test: Antiinflammatory activity in mouse assessed as inhibition of LPS-induced TNFalpha upregulation at 0.0066 ug, sc measured 2 hrs after LPS challenge; type: functional; summary of the method: as §4
[9] = target: C-C chemokine receptor type 2 (Homo sapiens) (UniProt P41597); test: Antagonist activity at CCR2 in human THP1 cells assessed as inhibition of CCL2-induced chemotaxis at 10 nM after 2 hrs by microtiter format trans-well migration assay; type: functional, cell-based; details: THP-1; summary of the method: as §1
Mus musculus [10] = test: Antiinflammatory activity in mouse assessed as inhibition of LPS-induced TNFalpha upregulation at 0.00016 mg, sc measured 2 hrs after LPS challenge; type: functional
Summary of the method: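 Murine sublethal endotoxemia: LPS given intraperitoneally, serum TNF-α measured 2 h after LPS injection. Compound vehicle 0.6% DMSO plus 1% carboxymethylcellulose (final concentrations) in sterile water.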

Mus musculus [11] = test: Antiinflammatory activity in mouse assessed as inhibition of LPS-induced TNFalpha upregulation at 0.016 mg, sc measured 2 hrs after LPS challenge; type: functional; summary of the method: as §4
[12] = Fractional bioavailability in Sprague-Dawley rat at 3 mg/kg, po administered as single dose; type: ADME, organism-based; details: in vivo; summary of the method: as §5
Mus musculus [13] = test: Antiinflammatory activity in mouse assessed as inhibition of LPS-induced TNFalpha upregulation at 0.0186 mg, po measured 2 hrs after LPS challenge; type: functional; summary of the method: as §4
[14] = target: C-C chemokine receptor type 2 (Homo sapiens) (UniProt P41597); test: Antagonist activity at CCR2 in human THP1 cells assessed as inhibition of CCL2-induced chemotaxis at 0.1 nM after 2 hrs by microtiter format trans-well migration assay; type: functional, cell-based; details: THP-1; summary of the method: as §1
[15] = target: C-C chemokine receptor type 2 (Homo sapiens) (UniProt P41597); test: Antagonist activity at CCR2 in human THP1 cells assessed as inhibition of CCL2-induced chemotaxis at 1000 nM after 2 hrs by microtiter format trans-well migration assay; type: functional, cell-based; details: THP-1; summary of the method: as §1
Mus musculus [16] = test: Antiinflammatory activity in mouse assessed as inhibition of LPS-induced TNFalpha upregulation at 0.0016 ug, sc measured 2 hrs after LPS challenge; type: functional; summary of the method: as §4
[17] = target: C-C chemokine receptor type 2 (Homo sapiens) (UniProt P41597); test: Antagonist activity at CCR2 in human THP1 cells assessed as inhibition of CCL2-induced chemotaxis at 1 nM after 2 hrs by microtiter format trans-well migration assay; type: functional, cell-based; details: THP-1; summary of the method: as §1
Mus musculus [18] = test: Antiinflammatory activity in mouse assessed as inhibition of LPS-induced TNFalpha upregulation at 0.0186 ug, po measured 2 hrs after LPS challenge; type: functional; summary of the method: as §4
Mus musculus [19] = test: Antiinflammatory activity in mouse assessed as inhibition of LPS-induced TNFalpha upregulation at 0.016 ug, sc measured 2 hrs after LPS challenge; type: functional; summary of the method: as §4
[20] = Volume of distribution at steady state in Sprague-Dawley rat at 1 mg/kg, iv administered as single dose; type: ADME, organism-based; design: dose 1 mg/kg, route intravenous; details: in vivo, read-out: Vdss; summary of the method: as §3
Mus musculus [21] = test: Antiinflammatory activity in mouse assessed as inhibition of LPS-induced TNFalpha upregulation at 0.0016 mg, sc measured 2 hrs after LPS challenge; type: functional; summary of the method: as §4
[22] = Half life in Sprague-Dawley rat at 1 mg/kg, iv administered as single dose; type: ADME, organism-based; design: dose 1 mg/kg, route intravenous; details: in vivo; summary of the method: as §3
Mus musculus [23] = test: Antiinflammatory activity in mouse assessed as inhibition of LPS-induced TNFalpha upregulation at 0.068 ug, po measured 2 hrs after LPS challenge; type: functional; summary of the method: as §4
[24] = AUC (0 to t) in Sprague-Dawley rat at 3 mg/kg, po administered as single dose; type: ADME, organism-based; design: dose 3 mg/kg, route oral; details: plasma; summary of the method: as §6
Mus musculus [25] = test: Antiinflammatory activity in mouse assessed as inhibition of LPS-induced TNFalpha upregulation at 540 pg, po measured 2 hrs after LPS challenge; type: functional; summary of the method: as §2
Mus musculus [26] = test: Antiinflammatory activity in sc dosed mouse assessed as inhibition of LPS-induced TNFalpha upregulation measured 2 hrs after LPS challenge; type: functional
Mus musculus [27] = test: Antiinflammatory activity in mouse assessed as inhibition of LPS-induced TNFalpha upregulation at 0.0027 ug, po measured 2 hrs after LPS challenge; type: functional; summary of the method: as §4
Mus musculus [28] = test: Antiinflammatory activity in po dosed mouse assessed as inhibition of LPS-induced TNFalpha upregulation measured 2 hrs after LPS challenge; type: functional
[29] = Cmax in Sprague-Dawley rat at 3 mg/kg, po administered as single dose; type: ADME, organism-based; design: dose 3 mg/kg, route oral; details: in vivo; summary of the method: as §5

- ED50 [1]: 9 nM
SMILES: CC(CCl)(CCl)C(=O)N[C@H]1CCCCNC1=O

- ED50 [1]: 0.07 nM
SMILES: CCC(C)(C)C(=O)N[C@H]1CCCCNC1=O

- ED50 [1]: 4 nM
SMILES: CCCCCCCCCC(C)(C)CC(=O)N[C@H]1CCCCNC1=O

- ED50 [1]: 3 nM
SMILES: CCCCCCCCCCC(C)C(=O)N[C@H]1CCCCNC1=O (mixture of isomers; form 2)

- inhibition [3]: 99%
- clearance [4]: 55 mL/min/kg
- Cp (Rattus norvegicus): < 2 ng/mL
- AUC(0-t) [7]: 48.3 ng·h/mL
- inhibition [9]: 100%
- bioavailability [12]: 5%
- inhibition [14]: 38%
- inhibition [15]: 100%
- inhibition [17]: 98%
- ED50 [1]: 0.09 nM
- Vd [20]: 0.6 L/kg
- half-life [22]: 11 min
- AUC(0-t) [24]: 7.17 ng·h/mL
- Cmax [29]: 3 ng/mL
SMILES: CC1(C(=O)N[C@H]2CCCCNC2=O)CCCCC1
- inhibition (INH) (Mus musculus [2]): 90%
- inhibition (INH) (Mus musculus [5]): 70%
- inhibition (INH) (Mus musculus [6]): 90%
- inhibition (INH) (Mus musculus [8]): 52%
- inhibition (INH) (Mus musculus [10]): 74%
- inhibition (INH) (Mus musculus [11]): 88%
- inhibition (INH) (Mus musculus [13]): 90%
- inhibition (INH) (Mus musculus [16]): 11%
- inhibition (INH) (Mus musculus [18]): 64%
- inhibition (INH) (Mus musculus [19]): 71%
- inhibition (INH) (Mus musculus [21]): 73%
- inhibition (INH) (Mus musculus [23]): 64%
- inhibition (INH) (Mus musculus [25]): -1%
- ED50 (Mus musculus [26]): 0.33 µg/kg
- inhibition (INH) (Mus musculus [27]): 14%
- ED50 (Mus musculus [28]): 0.33 µg/kg
